Published values pooled from the literature.
Target: Myosin light chain kinase, smooth muscle (MYLK, Homo sapiens, UniProt Q15746)

CNC(=O)Nc1ccc2c(c1)[C@@]1(CC2)OC(=O)N(CC(=O)N(Cc2ccc(F)cc2)[C@@H](C)C(F)(F)F)C1=O  remaining binding (cell-free assay; competition with immobilised ligand; 1 µM): 88%
O=C(Nc1cnn(-c2csc(C(=O)NC3COC3)c2)c1)Nc1c(F)cccc1Cl  remaining activity (enzyme activity; inhibitor; 5 µM): 95.9%
O=C(Nc1cccnn1)N1CCC(=Cc2cccc(Oc3ccc(C(F)(F)F)cn3)c2)CC1  remaining binding (cell-free assay; competition with immobilised ligand; 1 µM): 100%
O=C1Nc2ccc(Cl)cc2C1=Cc1cc(Cl)c(O)c(Cl)c1  remaining signal (cell-free assay; 0.5 µM): 62.3%
C[C@H](c1ccc(F)cc1)N(Cc1cccc(C(=O)O)c1)C(=O)c1cnc2ccccc2c1  remaining binding (cell-free assay; competition with immobilised ligand; 1 µM): 76%
COc1cc(Cl)c(C(=O)N[C@@H](CN[C@H]2CC[C@@H](N)CC2)Cc2ccc(C#N)cc2)cc1-c1ccc(CN[C@H](C)c2ccc(C)cc2)o1  remaining activity (enzyme activity; inhibitor; 1 µM): 95%
Nc1nc(NC2CCCCC2)sc1C(=O)c1ccccc1  remaining activity (enzyme activity; inhibitor; 10 µM): 44%
O=C1NC(=O)c2cc(Nc3ccc(F)cc3)c(Nc3ccc(F)cc3)cc21  remaining signal (cell-free assay; 0.5 µM): 100%
CC(C)(O)[C@H]1CC[C@H](Nc2ccc3ncc(-c4cccc(C(F)(F)F)c4)n3n2)CC1  remaining activity (enzyme activity; inhibitor; 1 µM): 99.8%
C[C@@H]1CCN(c2nccc(-c3cnn4ncccc34)n2)C1  remaining binding (binding; 1 µM): 92%
Nc1nc(Nc2ccccc2)sc1C(=O)c1c(F)cccc1F  remaining activity (enzyme activity; inhibitor; 10 µM): 29%
Cn1cncc1C1=CN(c2ncnc3[nH]cnc23)CCS1  inhibition (enzyme activity; inhibitor; radiometric; 2 µM): 91.1%
O=C(N1CCS(=O)(=O)CC1)N1C[C@H](c2ccc(OC(F)(F)F)cc2)C[C@H](c2nc(C3CC3)no2)C1  remaining binding (cell-free assay; competition with immobilised ligand; 1 µM): 100%
COc1cc(Nc2cnc(C#N)c(O[C@H](C)CN(C)C)n2)ncc1-c1cnn(C)c1  remaining activity (enzyme activity; inhibitor; radiometric; 1 µM): 80%
Oc1cccc(-c2nc(N3CCOCC3)c3oc4ncccc4c3n2)c1  remaining signal (cell-free assay; 0.5 µM): 77.1%
O=C(Nc1ccc(Oc2ccc(F)cc2)cc1)N1CCc2ncccc2[C@H]1c1ccc(F)cc1  remaining binding (cell-free assay; competition with immobilised ligand; 1 µM): 100%
CCN(CC)c1ccc(C2=NNC(=O)CC2C)cc1[N+](=O)[O-] (centres unmarked)  remaining activity (enzyme activity; inhibitor; 10 µM): 90%
Cc1nc(N2CC[C@@H](O)C2)ncc1-c1cc(C(F)(F)F)cc2[nH]ncc12  remaining binding (binding; competition with immobilised ligand; 1 µM): 100%
CN(c1ncccc1CNc1nc(Nc2ccc3c(c2)CC(=O)N3)ncc1C(F)(F)F)S(C)(=O)=O  inhibition (enzyme activity; inhibitor; 1 µM): 16.6%
CN1CC(Oc2cnc(C#N)cc2-c2ccn3nc(NC(=O)C4CC4)cc3c2)C1  inhibition (enzyme activity; inhibitor; 1 µM): -19%
CC(C)(C)c1nc(-c2cccc(NS(=O)(=O)c3c(F)cccc3F)c2F)c(-c2ccnc(N)n2)s1  remaining activity (enzyme activity; inhibitor; radiometric; 1 µM): 74%
COc1ccc2c(c1)O[C@@H](c1ccc(OC)c(OC)c1)C[C@H]2NC(=O)C1(c2ccc3c(c2)OC(F)(F)O3)CC1  remaining binding (cell-free assay; competition with immobilised ligand; 1 µM): 85%
N#CCCc1ccc2c(c1)-c1[nH]c3ccc([N+](=O)[O-])cc3c1CC(=O)N2  remaining signal (cell-free assay; 0.5 µM): 95.2%
Cn1c2c(Cl)c(Cl)ccc2c2cc(N)[nH]c(=O)c21  ΔTm (thermal stability; DSF; 10 µM): 0.1 °C
Cn1cnc(Br)c1C1=CN(c2ncnc3[nH]cnc23)CCS1  inhibition (enzyme activity; inhibitor; radiometric; 2 µM): 93.4%
Oc1cccc(-c2nc(N3CCOCC3)c3oc4ncccc4c3n2)c1  remaining activity (enzyme activity; inhibitor; 10 µM): 48%
